Reference: ChEMBL document CHEMBL4334482, “Cysteine Residue Containing Merocytochalasans and 17,18-seco-Aspochalasins from Aspergillus micronesiensis” (J Nat Prod, 2019)
≈ marks a conversion by molar mass, not a printed value. Calls of active or inactive are those of the source. No cut-off for these calls is given here.

Columns and labels:
[1] = test system: HL-60; experiment: Cytotoxicity against human HL60 cells assessed as reduction in cell viability by MTS assay; assay type: functional, cell-based
In short: (§1)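 In vitro cytotoxicity was tested on a panel of five human cancer lines (HL60, A549, Hep3B, MCF-7, SW480), following an earlier published method. Values are reported as IC50 in μM.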

[2] = test system: A549; experiment: Cytotoxicity against human A549 cells assessed as reduction in cell viability by MTS assay; assay type: functional, cell-based; in short: as §1
[3] = test system: Hep 3B2; experiment: Cytotoxicity against human Hep3B cells assessed as reduction in cell viability by MTS assay; assay type: functional, cell-based; in short: as §1
[4] = test system: MCF7; experiment: Cytotoxicity against human MCF7 cells assessed as reduction in cell viability by MTS assay; assay type: functional, cell-based; in short: as §1
[5] = test system: SW480; experiment: Cytotoxicity against human SW480 cells assessed as reduction in cell viability by MTS assay; assay type: functional, cell-based; in short: as §1
[6] = test system: Staphylococcus aureus; experiment: Antibacterial activity against Staphylococcus aureus; assay type: functional
[7] = test system: Staphylococcus aureus; experiment: Antibacterial activity against methicillin-resistant Staphylococcus aureus; assay type: functional
[8] = test system: Candida albicans; experiment: Antifungal activity against Candida albicans assessed as reduction in fungal growth incubated for 48 hrs by two fold serial dilution method; assay type: functional

SMILES | Activity [1] | Activity [2] | Activity [3] | Activity [4] | Activity [5] | IC50 [1] [µM] | IC50 [2] [µM] | IC50 [3] [µM] | IC50 [4] [µM] | IC50 [5] [µM] | MIC50 [6] [µg/mL] | MIC90 [6] [µg/mL] | MIC50 [7] [µg/mL] | MIC90 [7] [µg/mL] | MIC50 [8] [µg/mL] | MIC90 [8] [µg/mL]
COC(=O)CC/C(C)=C/[C@H]1C=C(C)[C@@H](C)[C@H]2[C@H](CC(C)C)NC(=O)[C@]21C(=O)CCC(=O)O | inactive | inactive | inactive | inactive | inactive |  |  |  |  |  |  |  |  |  |  | 
COC(=O)CCC(=O)[C@@]12C(=O)N[C@@H](CC(C)C)[C@@H]1[C@H](C)C(C)=C[C@@H]2/C=C(\C)CCC(=O)O | inactive | inactive | inactive | inactive | inactive |  |  |  |  |  |  |  |  |  |  | 
CC(=O)NCCS[C@@H]1CC(=O)[C@H](O)CC/C(C)=C/[C@H]2C=C(C)[C@@H](C)[C@H]3[C@H](CC(C)C)NC(=O)[C@]32C1=O |  |  |  |  |  | 9.3 | > 20 | 19.9 | 16.1 | 10.1 | 40.8 (≈ 78.7 µM) | 58.5 (≈ 113 µM) | 17.5 (≈ 33.7 µM) | 28.4 (≈ 54.8 µM) | 43.3 (≈ 83.5 µM) | 89.9 (≈ 173 µM)
COC(=O)[C@H](O)CS[C@@H]1CC(=O)[C@H](O)CC/C(C)=C/[C@H]2C=C(C)[C@@H](C)[C@H]3[C@H](CC(C)C)NC(=O)[C@]32C1=O |  |  |  |  |  | 3 | 16.7 | 8.2 | 17.1 | 13.6 | 14.5 (≈ 27.1 µM) | 27 (≈ 50.4 µM) | 10.6 (≈ 19.8 µM) | 14.7 (≈ 27.4 µM) | 94.7 (≈ 177 µM) | > 100
